ChEMBL document CHEMBL3244382, “Structural requirements for antileukemic activity among the naturally occurring and semisynthetic maytansinoids” (J Med Chem, 1978)
≈ marks a conversion by molar mass, not a printed value. Calls of active or inactive are those of the source.

What was measured:
Mus musculus [1] = experiment: Toxicity in PS mouse allografted with mouse P388 cells assessed as change in body weight at 3.1 ug/kg relative to control; type: organism-based; settings: in vivo, 0.0031 mg/kg
Method in brief: (§1)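 P388 (PS) leukemia in mice, 6 mice per dose group. Weight change is the difference in grams between treated and control animals. Survivors are recorded on toxicity day, normally 4 days after the first injection.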

Mus musculus [2] = experiment: Toxicity in PS mouse allografted with mouse P388 cells assessed as change in body weight at 1.6 ug/kg relative to control; type: organism-based; settings: in vivo, 0.0016 mg/kg; method in brief: as §1
Mus musculus [3] = experiment: Toxicity in PS mouse allografted with mouse P388 cells assessed as survival at 50 ug/kg after 4 days; type: organism-based; settings: in vivo, 0.05 mg/kg, 96 h
Method in brief: (§2)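 PS (P388) leukemic mice, six started per dose group. Toxicity scored as survivors on the toxicity day over the number of mice started. The toxicity day is normally 4 days after the first injection.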

Mus musculus [4] = experiment: Toxicity in PS mouse allografted with mouse P388 cells assessed as survival at 100 ug/kg after 4 days; type: organism-based; settings: in vivo, 0.1 mg/kg, 96 h; method in brief: as §2
Mus musculus [5] = experiment: Toxicity in PS mouse allografted with mouse P388 cells assessed as survival at 25 ug/kg after 4 days; type: organism-based; settings: in vivo, 0.025 mg/kg, 96 h; method in brief: as §2
Mus musculus [6] = experiment: Toxicity in PS mouse allografted with mouse P388 cells assessed as survival at 12.5 ug/kg after 4 days; type: organism-based; settings: in vivo, 0.0125 mg/kg, 96 h; method in brief: as §2
Mus musculus [7] = experiment: Toxicity in PS mouse allografted with mouse P388 cells assessed as survival at 6.2 ug/kg after 4 days; type: organism-based; settings: in vivo, 0.0062 mg/kg, 96 h; method in brief: as §2
Mus musculus [8] = experiment: Toxicity in PS mouse allografted with mouse P388 cells assessed as survival at 3.1 ug/kg after 4 days; type: organism-based; settings: in vivo, 0.0031 mg/kg, 96 h; method in brief: as §2
Mus musculus [9] = experiment: Toxicity in PS mouse allografted with mouse P388 cells assessed as survival at 1.6 ug/kg after 4 days; type: organism-based; settings: in vivo, 0.0016 mg/kg, 96 h; method in brief: as §2
Mus musculus [10] = experiment: Toxicity in PS mouse allografted with mouse P388 cells assessed as survival at 200 ug/kg after 4 days; type: organism-based; settings: in vivo, 0.2 mg/kg, 96 h; method in brief: as §2
Mus musculus [11] = experiment: Toxicity in PS mouse allografted with mouse P388 cells assessed as change in body weight at 100 ug/kg relative to control; type: organism-based; settings: in vivo, 0.1 mg/kg; method in brief: as §1
Mus musculus [12] = experiment: Toxicity in PS mouse allografted with mouse P388 cells assessed as change in body weight at 50 ug/kg relative to control; type: organism-based; settings: in vivo, 0.05 mg/kg; method in brief: as §1
Mus musculus [13] = experiment: Toxicity in PS mouse allografted with mouse P388 cells assessed as change in body weight at 25 ug/kg relative to control; type: organism-based; settings: in vivo, 0.025 mg/kg; method in brief: as §1
Mus musculus [14] = experiment: Toxicity in PS mouse allografted with mouse P388 cells assessed as change in body weight at 12.5 ug/kg relative to control; type: organism-based; settings: in vivo, 0.0125 mg/kg; method in brief: as §1
Mus musculus [15] = experiment: Toxicity in PS mouse allografted with mouse P388 cells assessed as change in body weight at 6.2 ug/kg relative to control; type: organism-based; settings: in vivo, 0.0062 mg/kg; method in brief: as §1
Mus musculus [16] = experiment: Toxicity in PS mouse allografted with mouse P388 cells assessed as change in body weight at 200 ug/kg relative to control; type: organism-based; settings: in vivo, 0.2 mg/kg; method in brief: as §1
P388 [17] = experiment: Antitumor activity against mouse P388 cells allografted in PS mouse assessed as median survival time at 100 ug/kg relative to control; type: functional
Method in brief: (§3)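 P388 leukemia (PS) in mice, six mice started per dose group. Read-out is T/C: median survival time of the treated group divided by that of the untreated control group, expressed as a percent. The NIH protocol counts a compound as active when T/C > 125%.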

P388 [18] = experiment: Antitumor activity against mouse P388 cells allografted in PS mouse assessed as median survival time at 50 ug/kg relative to control; type: functional; method in brief: as §3
P388 [19] = experiment: Antitumor activity against mouse P388 cells allografted in PS mouse assessed as median survival time at 25 ug/kg relative to control; type: functional; method in brief: as §3
P388 [20] = experiment: Antitumor activity against mouse P388 cells allografted in PS mouse assessed as median survival time at 12.5 ug/kg relative to control; type: functional; method in brief: as §3
P388 [21] = experiment: Antitumor activity against mouse P388 cells allografted in PS mouse assessed as median survival time at 6.2 ug/kg relative to control; type: functional; method in brief: as §3
P388 [22] = experiment: Antitumor activity against mouse P388 cells allografted in PS mouse assessed as median survival time at 3.1 ug/kg relative to control; type: functional; method in brief: as §3
P388 [23] = experiment: Antitumor activity against mouse P388 cells allografted in PS mouse assessed as median survival time at 1.6 ug/kg relative to control; type: functional; method in brief: as §3
P388 [24] = experiment: Antitumor activity against mouse P388 cells allografted in PS mouse assessed as median survival time at 200 ug/kg relative to control; type: functional; method in brief: as §3
KB = experiment: Cytotoxicity against human KB cells; type: functional; settings: read-out: ED50 (the source's name)
Tubulin (Homo sapiens) = Tubulin (Homo sapiens) (UniProt P68371+Q9H4B7+P0DPH7+P68366+Q13509+Q71U36+P04350+Q3ZCM7+P07437+P68363+Q9BQE3+Q6PEY2+Q13885+Q9BVA1+Q9BUF5); experiment: Inhibition of brain tubulin polymerization (unknown origin) at 37 degC by spectrophotometry
Paracentrotus lividus = experiment: Antimitotic activity against sea urchin eggs assessed as drug level causing inhibition of mitosis; type: functional; settings: Egg
Mus musculus [25] = experiment: Toxicity in PS mouse allografted with mouse P388 cells assessed as change in body weight at 0.8 ug/kg relative to control; type: organism-based; settings: in vivo, 0.0008 mg/kg
Method in brief: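 PS (P388 leukemia) mice, six per dose group. Toxicity read as the difference in grams between the weights of treated and control animals.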

Mus musculus [26] = experiment: Toxicity in PS mouse allografted with mouse P388 cells assessed as survival at 0.8 ug/kg after 4 days; type: organism-based; settings: in vivo, 0.0008 mg/kg, 96 h; method in brief: as §2
P388 [27] = experiment: Antitumor activity against mouse P388 cells allografted in PS mouse assessed as median survival time at 0.8 ug/kg relative to control; type: functional; method in brief: as §3
Mus musculus [28] = experiment: Toxicity in PS mouse allografted with mouse P388 cells assessed as survival at 400 ug/kg after 4 days; type: organism-based; settings: in vivo, 0.4 mg/kg, 96 h; method in brief: as §2
Mus musculus [29] = experiment: Toxicity in PS mouse allografted with mouse P388 cells assessed as change in body weight at 400 ug/kg relative to control; type: organism-based; settings: in vivo, 0.4 mg/kg; method in brief: as §1
P388 [30] = experiment: Antitumor activity against mouse P388 cells allografted in PS mouse assessed as median survival time at 400 ug/kg relative to control; type: functional; method in brief: as §3

Compound | Activity (Mus musculus [1]) [g] | Activity (Mus musculus [2]) [g] | Activity (Mus musculus [3]) | Activity (Mus musculus [4]) | Activity (Mus musculus [5]) | Activity (Mus musculus [6]) | Activity (Mus musculus [7]) | Activity (Mus musculus [8]) | Activity (Mus musculus [9]) | Activity (Mus musculus [10]) | Activity (Mus musculus [11]) [g] | Activity (Mus musculus [12]) [g] | Activity (Mus musculus [13]) [g] | Activity (Mus musculus [16]) [g] | T/C (P388 [17]) [%] | T/C (P388 [18]) [%] | T/C (P388 [24]) [%] | EC50 (KB) [ng/mL] | inhibition (Tubulin (Homo sapiens)) | Activity (Paracentrotus lividus) | also measured
COc1cc2cc(c1Cl)NC(=O)/C=C/C(C)=C/[C@H](C)[C@@H]1C[C@@](O)(NC(=O)O1)[C@H](OC)/C=C/C=C(\C)C2 | 1.4 | 1 | Non-toxic | Non-toxic | Non-toxic | Non-toxic | Non-toxic | Non-toxic | Non-toxic | Non-toxic | 0.8 | 1.8 | -0.8 | 1.2 | 120 | 120 | 104 | 2 (≈ 3.87 nM) | Active | 1 ×10⁻⁸ mol/L | Activity (Mus musculus [14]): 0.7 g; Activity (Mus musculus [15]): 0.7 g; T/C (P388 [19]): 108%; T/C (P388 [20]): <80%; T/C (P388 [21]): 87%; T/C (P388 [22]): 95%; T/C (P388 [23]): 104%
CCC(=O)O[C@H]1CC(=O)N(C)c2cc(cc(OC)c2Cl)C/C(C)=C/C=C/[C@@H](OC)[C@@]2(O)C[C@H](OC(=O)N2)[C@@H](C)[C@@H]2O[C@@]12C | 1.3 | -0.8 | Non-toxic | Toxic | Non-toxic | Non-toxic | Non-toxic | Non-toxic | Non-toxic | Toxic | -2 | -0.9 | -0.5 | -3.5 | <80 | 198 | <80 | 0.21 (≈ 0.338 nM) | Active | 1 nM | Activity (Mus musculus [25]): -0.5 g; Activity (Mus musculus [26]): Non-toxic; Activity (Mus musculus [14]): -0.3 g; Activity (Mus musculus [15]): -1 g; T/C (P388 [19]): 153%; T/C (P388 [20]): 163%; T/C (P388 [21]): 140%; T/C (P388 [22]): 131%; T/C (P388 [23]): 129%; T/C (P388 [27]): 110%
CCCS[C@]12C[C@H](OC(=O)N1)[C@@H](C)[C@@H]1O[C@@]1(C)[C@@H](OC(=O)[C@H](C)N(C)C(C)=O)CC(=O)N(C)c1cc(cc(OC)c1Cl)C/C(C)=C/C=C/[C@H]2OC |  |  | Non-toxic | Non-toxic |  |  |  |  |  | Non-toxic | 2.8 | -1.3 |  | 0.1 | 114 | 111 | 114 | 0.18 (≈ 0.24 nM) | Active | 1 ×10⁻⁸ mol/L | Activity (Mus musculus [28]): Non-toxic; Activity (Mus musculus [29]): -0.7 g; T/C (P388 [30]): 114%
